Assay results published in ChEMBL document CHEMBL5058577, “EUbOPEN Chemogenomics Library 2 (Multiplex)” (2022).

Tested on: HEK-293T
Assay: Multiplex assay against HEK293T
Assay type: toxicity, cell-based
Conditions: human
In short: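 Cells were classed with CellPathfinder machine-learning gating, first as Hoechst high-intensity objects or normal cells, then (normal cells) as healthy, pyknosed or fragmented nuclei, and finally (pyknosed cells) as mitotic or apoptotic. Staining of live cells at seeding used Hoechst33342, BioTracker Green Microtubule Cytoskeleton Dye, MitoTracker Red and Annexin V Alexa Fluor 680, with imaging on a CQ1 microscope at 37°C and 5% CO2 after compound addition. Tubulin, mitochondrial-mass and membrane-permeability phenotypes are per cents of healthy-nucleus cells.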

[1] = 12 h, 1 µM, compound concentration 1 uM, replicate 1
[2] = 12 h, 1 µM, compound concentration 1 uM, replicate 2
[3] = 12 h, 10 µM, compound concentration 10 uM, replicate 1
[4] = 12 h, 10 µM, compound concentration 10 uM, replicate 2
[5] = 24 h, 1 µM, compound concentration 1 uM, replicate 1
[6] = 24 h, 1 µM, compound concentration 1 uM, replicate 2
[7] = 24 h, 10 µM, compound concentration 10 uM, replicate 1
[8] = 24 h, 10 µM, compound concentration 10 uM, replicate 2
[9] = 48 h, 1 µM, compound concentration 1 uM, replicate 1
[10] = 48 h, 1 µM, compound concentration 1 uM, replicate 2
[11] = 48 h, 10 µM, compound concentration 10 uM, replicate 1
[12] = 48 h, 10 µM, compound concentration 10 uM, replicate 2

Structure (SMILES): CCCN1CCC[C@@H]2Cc3n[nH]cc3C[C@H]21.Cl [QUINPIROLE HYDROCHLORIDE]
- Population Apoptotic (%) [1]: 32%
- Population Fragmented Nuclei (%) [1]: 6%
- Population Healthy Nuclei (%) [1]: 84%
- Population Hoechst High Intensity Objects (%) [1]: 6%
- Population Membrane Permeable-Phenotype (%) [1]: 0%
- Population Mitochondria Different-Phenotype (%) [1]: 37%
- Population Mitotic Cells (%) [1]: 67%
- Population Normal (%) [1]: 93%
- Population Pyknosed Nuclei (%) [1]: 9%
- Population Tubulin-Different-Phenotype (%) [1]: 22%
- Total Cell Count [1]: 447
- Population Apoptotic (%) [2]: 63%
- Population Fragmented Nuclei (%) [2]: 4%
- Population Healthy Nuclei (%) [2]: 82%
- Population Hoechst High Intensity Objects (%) [2]: 3%
- Population Mitochondria Different-Phenotype (%) [2]: 67%
- Population Mitotic Cells (%) [2]: 36%
- Population Normal (%) [2]: 96%
- Population Pyknosed Nuclei (%) [2]: 12%
- Population Tubulin-Different-Phenotype (%) [2]: 26%
- Total Cell Count [2]: 294
- Population Apoptotic (%) [3]: 55%
- Population Fragmented Nuclei (%) [3]: 11%
- Population Healthy Nuclei (%) [3]: 72%
- Population Hoechst High Intensity Objects (%) [3]: 9%
- Population Membrane Permeable-Phenotype (%) [3]: 0%
- Population Mitochondria Different-Phenotype (%) [3]: 53%
- Population Mitotic Cells (%) [3]: 44%
- Population Normal (%) [3]: 90%
- Population Pyknosed Nuclei (%) [3]: 15%
- Population Tubulin-Different-Phenotype (%) [3]: 40%
- Total Cell Count [3]: 381
- Population Apoptotic (%) [4]: 46%
- Population Fragmented Nuclei (%) [4]: 5%
- Population Healthy Nuclei (%) [4]: 78%
- Population Hoechst High Intensity Objects (%) [4]: 5%
- Population Mitochondria Different-Phenotype (%) [4]: 69%
- Population Mitotic Cells (%) [4]: 53%
- Population Normal (%) [4]: 94%
- Population Pyknosed Nuclei (%) [4]: 16%
- Population Tubulin-Different-Phenotype (%) [4]: 26%
- Total Cell Count [4]: 312
- Population Apoptotic (%) [5]: 30%
- Population Fragmented Nuclei (%) [5]: 12%
- Population Healthy Nuclei (%) [5]: 79%
- Population Hoechst High Intensity Objects (%) [5]: 3%
- Population Membrane Permeable-Phenotype (%) [5]: 0%
- Population Mitochondria Different-Phenotype (%) [5]: 17%
- Population Mitotic Cells (%) [5]: 70%
- Population Normal (%) [5]: 96%
- Population Pyknosed Nuclei (%) [5]: 8%
- Population Tubulin-Different-Phenotype (%) [5]: 14%
- Total Cell Count [5]: 600
- Population Apoptotic (%) [6]: 29%
- Population Fragmented Nuclei (%) [6]: 8%
- Population Healthy Nuclei (%) [6]: 81%
- Population Hoechst High Intensity Objects (%) [6]: 2%
- Population Mitochondria Different-Phenotype (%) [6]: 37%
- Population Normal (%) [6]: 97%
- Population Pyknosed Nuclei (%) [6]: 9%
- Population Tubulin-Different-Phenotype (%) [6]: 16%
- Total Cell Count [6]: 390
- Population Apoptotic (%) [7]: 45%
- Population Fragmented Nuclei (%) [7]: 10%
- Population Healthy Nuclei (%) [7]: 77%
- Population Hoechst High Intensity Objects (%) [7]: 4%
- Population Membrane Permeable-Phenotype (%) [7]: 0%
- Population Mitochondria Different-Phenotype (%) [7]: 38%
- Population Mitotic Cells (%) [7]: 54%
- Population Normal (%) [7]: 95%
- Population Pyknosed Nuclei (%) [7]: 11%
- Population Tubulin-Different-Phenotype (%) [7]: 27%
- Total Cell Count [7]: 529
- Population Apoptotic (%) [8]: 43%
- Population Fragmented Nuclei (%) [8]: 7%
- Population Healthy Nuclei (%) [8]: 78%
- Population Hoechst High Intensity Objects (%) [8]: 2%
- Population Mitochondria Different-Phenotype (%) [8]: 43%
- Population Mitotic Cells (%) [8]: 56%
- Population Normal (%) [8]: 97%
- Population Pyknosed Nuclei (%) [8]: 13%
- Population Tubulin-Different-Phenotype (%) [8]: 13%
- Total Cell Count [8]: 406
- Population Apoptotic (%) [9]: 21%
- Population Fragmented Nuclei (%) [9]: 16%
- Population Healthy Nuclei (%) [9]: 76%
- Population Hoechst High Intensity Objects (%) [9]: 1%
- Population Membrane Permeable-Phenotype (%) [9]: 1%
- Population Mitochondria Different-Phenotype (%) [9]: 9%
- Population Mitotic Cells (%) [9]: 78%
- Population Normal (%) [9]: 98%
- Population Pyknosed Nuclei (%) [9]: 6%
- Population Tubulin-Different-Phenotype (%) [9]: 10%
- Total Cell Count [9]: 1105
- Population Apoptotic (%) [10]: 33%
- Population Fragmented Nuclei (%) [10]: 11%
- Population Healthy Nuclei (%) [10]: 84%
- Population Hoechst High Intensity Objects (%) [10]: 2%
- Population Mitochondria Different-Phenotype (%) [10]: 19%
- Population Mitotic Cells (%) [10]: 66%
- Population Pyknosed Nuclei (%) [10]: 4%
- Population Tubulin-Different-Phenotype (%) [10]: 8%
- Total Cell Count [10]: 649
- Population Apoptotic (%) [11]: 40%
- Population Fragmented Nuclei (%) [11]: 15%
- Population Healthy Nuclei (%) [11]: 78%
- Population Hoechst High Intensity Objects (%) [11]: 2%
- Population Membrane Permeable-Phenotype (%) [11]: 1%
- Population Mitochondria Different-Phenotype (%) [11]: 23%
- Population Mitotic Cells (%) [11]: 59%
- Population Normal (%) [11]: 97%
- Population Pyknosed Nuclei (%) [11]: 6%
- Population Tubulin-Different-Phenotype (%) [11]: 15%
- Total Cell Count [11]: 772
- Population Apoptotic (%) [12]: 33%
- Population Fragmented Nuclei (%) [12]: 13%
- Population Healthy Nuclei (%) [12]: 80%
- Population Hoechst High Intensity Objects (%) [12]: 1%
- Population Membrane Permeable-Phenotype (%) [12]: 0%
- Population Mitochondria Different-Phenotype (%) [12]: 28%
- Population Mitotic Cells (%) [12]: 66%
- Population Normal (%) [12]: 98%
- Population Tubulin-Different-Phenotype (%) [12]: 13%
- Total Cell Count [12]: 654
